≈ marks a conversion by molar mass, not a printed value.
Columns and labels:
[1] = tested on: Burkholderia pseudomallei; test: Antimicrobial activity against Burkholderia pseudomallei; assay type: functional
[2] = Cmax in critically ill patient with sepsis at […], iv administered every 8 hrs by HPLC method; assay type: ADME, organism-based; set-up: route intravenous; details: human, in vivo
Summary of the method: (§1)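 Meropenem 1,000 mg as reconstituted IV bolus via central venous catheter every 8 h in septic ICU patients on CVVHF. Plasma sampled predose and at 15–480 min, plus 0–8 h urine. Levels measured by validated C18 HPLC-UV at 298 nm with ertapenem internal standard. Noncompartmental analysis used linear trapezoidal AUC0-8 and AUMC, and λz from 2–8 h log-linear regression.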

Homo sapiens [3] = test: Ultrafiltration flow rate in critically ill patient with sepsis receiving high-volume continuous venovenous hemofiltration at […], iv administered every 8 hrs by HPLC method; assay type: ADME, organism-based; set-up: route intravenous; details: in vivo
Homo sapiens [4] = test: Clearance not mediated by CVVHF in critically ill patient with sepsis at […], iv administered every 8 hrs by HPLC method; assay type: ADME, organism-based; set-up: route intravenous; details: in vivo
Homo sapiens [5] = test: Hemofiltration clearance in critically ill patient with sepsis receiving high-volume continuous venovenous hemofiltration at […], iv administered every 8 hrs by HPLC method; assay type: ADME, organism-based; set-up: route intravenous; details: in vivo
Summary of the method: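 Same 1,000 mg q8h IV bolus regimen on CVVHF. Filter was changed if it was over 3 h old at the start of sampling. Pre- and postfilter blood and ultrafiltrate were collected at matched times over 0–480 min, and all ultrafiltrate was collected for the interval. Concentrations were measured by HPLC-UV. CVVHF clearance = ultrafiltrate amount/AUC0-8; […].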

[6] = Renal clearance in critically ill patient with sepsis at […], iv administered every 8 hrs by HPLC method; assay type: ADME, organism-based, Kidney; set-up: route intravenous; details: human, in vivo, read-out: CL_renal (converted); summary of the method: as §1
[7] = fT>MIC in patient with acute kidney injury infected with Burkholderia pseudomallei; assay type: functional
Summary of the method: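 Ten critically ill septic patients with AKI on high-volume CVVHF received meropenem 1,000 mg every 8 h as a central-venous bolus. Plasma was assayed by HPLC-UV at 298 nm with an ertapenem internal standard. Concentration-time data were compared with an MIC of 4 mg/liter.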

Homo sapiens [8] = species on record: Homo sapiens; test: Plasma protein binding in patient with acute kidney injury; assay type: ADME, organism-based

Molecule `C[C@@H](O)[C@H]1C(=O)N2C(C(=O)O)=C(S[C@@H]3CN[C@H](C(=O)N(C)C)C3)[C@H](C)[C@H]12` [MEROPENEM] has an MIC90 [1] of 4 µg/mL (≈ 10.4 µM), a Cmax [2] of 56.6 µg/mL and an Activity (Homo sapiens [3]) of 4.4 L/h. It also gave a CL (Homo sapiens [4]) of 2.4 L/h, a CL (Homo sapiens [5]) of 3.5 L/h and a CL renal at 8 h [6] of 0.0833 mL/min. For the same molecule, the “fT>MIC” value [7] was 40% and the Activity (Homo sapiens [8]) was 2%.

From ChEMBL document CHEMBL1275249, “Meropenem dosing in critically ill patients with sepsis receiving high-volume continuous venovenous hemofiltration” (Antimicrob Agents Chemother, 2010)
